Assay results reported in PMC10896134 (Pharmaceutical Biology, 2024).

Legend:
BEAS-2B = test: Antiproliferation assay; type: cell-based; conditions: Homo sapiens, 24 h, read-out: IC50 = mean ± SD, BEAS-2B
Outline: (§1)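 Cell lines were grown at 37 °C under 5% CO2 in their own media: A549 in DMEM/F12, H446 in RPMI 1640, and HeLa, MCF-7, L02 and BEAS-2B in high-glucose DMEM with L-glutamine, with 10% FBS and penicillin/streptomycin. Cells were seeded in 96-well plates and exposed to test compounds or reference agents at 37 °C for 24 h. CCK-8 was added for 2 h and absorbance read at 450 nm.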

H446 = test: Antiproliferation assay; type: cell-based; conditions: Homo sapiens, NCI-H446, 24 h, read-out: IC50 = mean ± SD, H446
Outline: as §1

Hela = test: Antiproliferation assay; type: cell-based; conditions: Homo sapiens, 24 h, read-out: IC50 = mean ± SD, Hela
Outline: as §1

A549 cells [1] = test: Wound healing migration assay; type: cell-based, human; conditions: A549, 24 h; E5 0.5, 1.0 and 2.0 µM, etoposide 1.0 µM
Outline: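 Scratch assay: A549 cells were grown to 85% confluence in 6-well plates, scratched with a pipette tip and washed with PBS. They were then incubated at 37 °C for 24 h with 0.1% DMSO, test compound (0.5, 1.0 or 2.0 µM) or reference agents (1.0 µM). Wounds were imaged at 0 and 24 h, and inhibition of migration was expressed relative to control.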

A549 = test: Antiproliferation assay; type: cell-based; conditions: Homo sapiens, A549, 24 h, read-out: IC50 = mean ± SD, A549
Outline: as §1

L02 = test: Antiproliferation assay; type: cell-based; conditions: Homo sapiens, L02, 24 h, read-out: IC50 = mean ± SD, L02
Outline: as §1

A549 xenografts = test: A549 xenograft tumour model in nude mice; type: in vivo, female BALB/c nude mice; conditions: 2 mg/kg i.p. once every two days, eight times
Outline: (§2)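 Female BALB/c nude mice, 5 weeks old, acclimated 1 week, then given 5.0 × 10^6 A549 cells in 0.1 mL serum-free medium subcutaneously into the left axilla. Body weight and caliper tumour size (0.5 × length × width2) were taken every two days; tumours were excised and weighed at the end.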

MCF-7 = test: Antiproliferation assay; type: cell-based; conditions: Homo sapiens, MCF7, 24 h, read-out: IC50 = mean ± SD, MCF-7
Outline: as §1

[2] = system: interphase microtubules of A549 cells (tubulin); test: Confocal microscopy / western blot of tubulin depolymerization; type: cell-based, human; conditions: A549, 24 h; E5 0.5 and 1.0 µM, colchicine 1.0 µM, etoposide 1.0 µM
[3] = system: non-small cell lung cancer (NSCLC) cell lines; conditions: at 2 mM; ref Chang and Szabo [2002]; cited from earlier work
[4] = system: non-neuroblastoma cell lines; conditions: read-out: IC50 in non-neuroblastoma cell lines; ref Aggarwal et al. [2012]; cited from earlier work
neuroblastoma cell lines = conditions: read-out: IC50 in neuroblastoma cell lines; ref Aggarwal et al. [2012]; cited from earlier work
A549 cells [5] = test: Transwell invasion assay; type: cell-based, human; conditions: A549, 24 h; better than PPT and etoposide at 1.0 µM
[6] = system: PI3K/Akt pathway in A549 cells; test: Western blot of PI3K/Akt signalling pathway proteins; type: cell-based, human; conditions: A549, E5 0.1, 1.0 and 2.0 µM, 24 h
Outline: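 A549 cells were treated 24 h with test compound (0.1, 0.5, 1.0 or 2.0 µM), LY294002 (1.0 µM) or a reference agent (1.0 µM). Lysates were heat-denatured in non-reducing sample buffer and quantified by Bradford assay. 20 µg protein ran on 10% SDS-PAGE, transferred to PVDF and probed for PI3K, pPI3K, Akt and pAkt with GAPDH as loading control. Detection was by ECL with densitometry.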

A549 cells [7] = test: Mitochondrial membrane potential analysis; type: cell-based, human; conditions: A549, JC-1, 2.0 µM, 12 h; control 4.33%
A549 cells [8] = test: Colony formation assay; type: cell-based, human; conditions: A549, versus control and PPT-treated cells
A549 cells [9] = test: Cell-cycle analysis; type: cell-based, human; conditions: A549, 1.0 µM, 24 h, Figure 4C
Outline: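 A549 cells (5.0 × 10^4/well) adhered overnight, then received 0.1% DMSO, test compound (0.1, 0.5 or 1.0 µM) or reference agent (1.0 µM) for 24 h; a time course used 0.5 µM for 12, 24 and 36 h. Cells were fixed in 70% ethanol at 4 °C for 24 h and stained with RNase A plus propidium iodide at 4 °C for 0.5 h in the dark. Flow cytometry gated G0/G1, S and G2/M by DNA content.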

[10] = system: Bax and Bcl-2 in A549 cells; test: Western blot of apoptosis-related proteins; type: cell-based, human
Outline: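 Immunoblot of A549 lysates: heat-denatured in non-reducing sample buffer, Bradford-quantified, 20 µg protein on 10% SDS-PAGE, transferred to PVDF. Blots were probed for Bax and Bcl-2 with GAPDH as internal control, detected by ECL and quantified by densitometry. Data given as mean ± SD.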

[11] = Body weight of xenograft mice; type: in vivo, female BALB/c nude mice; conditions: E5 i.p., A549 xenograft mice, 15 days
Outline: as §2

Structure (SMILES) | IC50 (BEAS-2B) [µM] | IC50 (H446) [µM] | IC50 (Hela) [µM] | cell scratch healing (migration) (A549 cells [1]) | IC50 (A549) [µM] | IC50 (L02) [µM] | tumour growth, E5 and etoposide at the same dose (A549 xenografts) | IC50 (MCF-7) [µM] | tubulin depolymerization [2] | other results
COc1cc([C@@H]2c3cc4c(cc3[C@@H](O[C@@H]3O[C@@H]5CO[C@@H](C)O[C@H]5[C@H](O)[C@H]3O)[C@H]3COC(=O)[C@H]23)OCO4)cc(OC)c1O [Etoposide, etoposide, reference compound] | 67.6 ± 2.25 | 2.21 ± 0.42 | 24.7 ± 0.79 | strong inhibitory effect | 9.32 ± 0.55 | 13.5 ± 1.15 | specific inhibitory effect | 10.9 ± 0.39 | did not show such an effect | –
O=C([O-])CCCc1ccccc1.[Na+] [sodium 4-phenylbutyrate] | – | – | – | – | – | – | – | – | – | growth of NSCLC cell lines [3]: impeding the growth
COc1ccc(S(=O)(=O)Nc2cccnc2Nc2ccc(O)cc2)cc1 [ABT-751] | – | – | – | – | – | – | – | – | – | IC50 [4]: ~3.4 µM; IC50 (neuroblastoma cell lines): ~1.5 µM
COc1cc([C@@H]2c3cc4c(cc3[C@H](OC(=O)CCCc3ccc(NS(=O)(=O)c5cccc(Br)c5)cc3)[C@H]3COC(=O)[C@H]23)OCO4)cc(OC)c1OC [Compound E5, (5R,5aR,8aR,9R)-8-oxo-9-(3,4,5-trimethoxyphenyl)-5,5a,6,8,8a,9-hexahydrofuro [3′,4′:6,7]naphtho[2,3-d][1,3]dioxol-5-yl4-(4-((3-bromophenyl)sulfonamido)phenyl)butanoate] | > 100 | 2.42 ± 0.3 | 51.3 ± 1.42 | significantly slowed dose dependent | 0.35 ± 0.13 | > 100 | specific inhibitory effect | 2.91 ± 0.55 | significant tubulin depolymerization | cell invasion (A549 cells [5]): effectively inhibited cell invasion; expression of pPI3K and pAkt [6]: down-regulated dose-dependent; cells with low ΔΨm (ratio of cells with low membrane potential) (A549 cells [7]): 24.7%; clone formation rate and clone size (A549 cells [8]): lower clone formation rate and a smaller clone size; cells in G2/M phase (A549 cells [9]): 32.73%; cells in S phase (A549 cells [9]): 34.09%; Bax expression [10]: increased; expression of the antiapoptotic protein Bcl-2 [10]: significantly decreased; body weight of the mice [11]: no significant changes
